# Tests used:
# MAP kinase p38 [1] = target: T1, MAP kinase p38 (Homo sapiens, UniProt O15264+Q15759+Q16539+P53778); test: Inhibitory activity against Mitogen-activated protein kinase p38 (MAP kinase); format: protein assay
# [2] = target: T2, RAF proto-oncogene serine/threonine-protein kinase (Homo sapiens, UniProt P04049); test: Inhibitory activity against recombinant human RAF proto-oncogene serine/threonine-protein kinase
# MAP kinase p38 [3] = target: T1, MAP kinase p38; test: Inhibition of Mitogen-activated protein kinase p38; format: protein assay
# [4] = target: T3, Mitogen-activated protein kinase 9 (Homo sapiens, UniProt P45984); test: Inhibition of c-Jun N-terminal kinase 2-alpha 1
# Target sequence in this assay (P45984 whole entry): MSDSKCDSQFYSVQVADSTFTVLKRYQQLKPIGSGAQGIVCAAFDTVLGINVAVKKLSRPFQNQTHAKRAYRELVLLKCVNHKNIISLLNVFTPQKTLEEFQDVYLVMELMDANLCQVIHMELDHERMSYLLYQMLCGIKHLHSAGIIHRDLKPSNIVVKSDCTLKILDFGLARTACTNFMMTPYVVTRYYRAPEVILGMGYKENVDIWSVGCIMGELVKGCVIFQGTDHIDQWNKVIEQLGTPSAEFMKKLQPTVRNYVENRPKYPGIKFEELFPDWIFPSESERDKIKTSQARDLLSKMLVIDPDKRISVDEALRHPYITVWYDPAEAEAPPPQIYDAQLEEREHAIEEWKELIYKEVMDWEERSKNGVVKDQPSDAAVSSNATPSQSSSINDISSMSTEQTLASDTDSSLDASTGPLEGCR
# [5] = target: T2, RAF proto-oncogene serine/threonine-protein kinase; test: Inhibition human c-Raf kinase at 1000 nM
# MAP kinase p38 [6] = target: T1, MAP kinase p38; test: Inhibition of LPS-induced release of Tumor necrosis factor-alpha (TNF-alpha) from human whole blood; format: functional, tissue-based
# [7] = (§1) Clpl value in rat; format: ADME, organism-based; conditions: plasma, read-out: Clpl
# Method in brief: (§2)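 Male Sprague-Dawley rats, n = 3, dosed iv at 2 mg/kg or orally at 10 mg/kg. Mean plasma concentrations were followed over time. Pharmacokinetic parameters were derived from these plasma profiles.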
# [8] = (§3) Vd sss value in rat; format: ADME, organism-based; conditions: in vivo, read-out: Vdss; method in brief: as §2
# [9] = (§4) Intravenous half life in rat was determined; format: ADME, organism-based; conditions: in vivo; method in brief: as §2
# [10] = Bioavailability in rat; format: ADME, organism-based; conditions: in vivo; method in brief: as §2
# [11] = target: T2, RAF proto-oncogene serine/threonine-protein kinase; test: Inhibition of human c-Raf kinase
# [12] = target: T2, RAF proto-oncogene serine/threonine-protein kinase; test: Inhibition of human RAF kinase at 5000 nM
# [13] = target: T3, Mitogen-activated protein kinase 9; test: Inhibition of c-Jun N-terminal kinase 2-alpha 1 at 40000 nM
# Target sequence in this assay (P45984 whole entry, looked up): as the sequence (P45984 whole entry) above
# Rattus norvegicus [14] = species on record: Rattus norvegicus; test: as §1; format: ADME, organism-based; conditions: in vivo; method in brief: as §2
# Rattus norvegicus [15] = species on record: Rattus norvegicus; test: as §3; format: ADME, organism-based; conditions: in vivo; method in brief: as §2
# Rattus norvegicus [16] = test: as §4; format: ADME, organism-based; conditions: in vivo; method in brief: as §2
# [17] = Oral maximum concentration in rat; format: ADME, organism-based; set-up: route oral; conditions: in vivo; method in brief: as §2
# [18] = target: T3, Mitogen-activated protein kinase 9; test: Inhibition of c-Jun N-terminal kinase 2-alpha 2
# Target sequence in this assay (P45984 whole entry): as above
# [19] = target: Dual specificity mitogen-activated protein kinase kinase; MEK1/2 (Homo sapiens, UniProt P36507+Q02750); test: Inhibition of MEK-1, Mitogen activated protein kinase kinase 1; format: protein assay
# [20] = target: cAMP-dependent protein kinase (PKA) (Homo sapiens, UniProt P22694+P17612+P22612); test: Inhibition of Protein kinase A; format: protein assay
# Method in brief: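 PKA was run at room temperature with 10 µM [33P]ATP and 10 µM kemptide substrate, under the supplier's conditions. The reaction was stopped with 75 mM phosphoric acid. Product was captured on phosphocellulose filters, washed with phosphoric acid and counted by scintillation.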
# Protein kinase C (PKC) = test: Inhibition of Protein kinase C; format: protein assay
# Method in brief: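 PKC (isozyme mix) was run at room temperature with 10 µM [33P]ATP and 70 µg/mL myelin basic protein substrate, under the supplier's conditions. Stopped with EDTA/pyrophosphate, filter-captured and counted by scintillation.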
# [21] = Intravenous half life in rat; format: ADME, organism-based; conditions: in vivo; method in brief: as §2
# T2 sequence (P04049 whole entry): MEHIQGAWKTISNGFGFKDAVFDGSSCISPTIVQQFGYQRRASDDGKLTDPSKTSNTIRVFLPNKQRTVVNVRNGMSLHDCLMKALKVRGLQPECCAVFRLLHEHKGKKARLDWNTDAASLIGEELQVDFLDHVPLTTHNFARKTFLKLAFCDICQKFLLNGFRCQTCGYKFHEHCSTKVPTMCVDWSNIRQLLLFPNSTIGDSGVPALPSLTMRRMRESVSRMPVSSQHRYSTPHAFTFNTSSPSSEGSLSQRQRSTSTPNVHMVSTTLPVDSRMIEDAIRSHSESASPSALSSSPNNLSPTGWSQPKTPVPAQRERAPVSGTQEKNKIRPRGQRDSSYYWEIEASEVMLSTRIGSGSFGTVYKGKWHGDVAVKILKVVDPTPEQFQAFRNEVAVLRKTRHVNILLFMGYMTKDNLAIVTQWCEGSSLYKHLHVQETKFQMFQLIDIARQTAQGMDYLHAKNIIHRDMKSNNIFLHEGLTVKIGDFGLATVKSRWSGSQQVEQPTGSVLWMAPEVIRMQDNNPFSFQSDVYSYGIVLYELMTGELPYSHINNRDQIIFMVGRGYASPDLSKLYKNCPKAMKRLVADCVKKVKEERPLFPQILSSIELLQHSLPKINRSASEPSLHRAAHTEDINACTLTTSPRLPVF
Structure (SMILES),IC50 (MAP kinase p38 [1]),IC50 [2],IC50 [4],also measured
Clc1ccc(-c2nc(-c3ccccc3)[nH]c2-c2ccncc2)cc1,48 nM,56 nM,–,–
COc1ccc(CNc2nccc(-c3[nH]c(C4CCNCC4)nc3-c3cccc(C(F)(F)F)c3)n2)cc1,–,–,735 nM,IC50 (MAP kinase p38 [3]): 7.6 nM; inhibition [5]: 66%
Clc1cc(Cl)cc(-c2[nH]c(-c3ccccc3)nc2-c2ccncc2)c1,137 nM,1600 nM,–,–
Clc1ccccc1-c1nc(-c2ccccc2)[nH]c1-c1ccncc1,150 nM,610 nM,–,–
c1ccc(-c2nc(-c3ccccc3)c(-c3ccncn3)[nH]2)cc1,700 nM,5000 nM,1420 nM,–
Oc1ccc(-c2[nH]c(-c3ccccc3)nc2-c2ccncc2)cc1,1400 nM,390 nM,–,–
C[C@@H](Nc1nccc(-c2[nH]c(C3CCNCC3)nc2-c2cccc(C(F)(F)F)c2)n1)c1ccccc1,0.97 nM,4500 nM,295 nM,IC50 (MAP kinase p38 [6]): 0.4 nM
Nc1nccc(-c2[nH]c(C3CCNCC3)nc2-c2cccc(C(F)(F)F)c2)n1,–,–,3300 nM,clearance [7]: 167 mL/min/kg; IC50 (MAP kinase p38 [3]): 7 nM; Vd [8]: 1.23 L/kg; inhibition [5]: 36%; half-life [9]: 0.132 h; bioavailability [10]: 0%
COc1ccc(CNc2nccc(-c3[nH]c(-c4ccccc4)nc3-c3ccccc3)n2)cc1,38 nM,1000 nM,98 nM,–
Oc1cccc(-c2nc(-c3ccccc3)[nH]c2-c2ccncc2)c1,140 nM,23 nM,–,–
C[C@H](Nc1nccc(-c2nc(C3CCNCC3)n(C)c2-c2cccc(C(F)(F)F)c2)n1)c1ccccc1,–,–,–,inhibition [12]: 26%; inhibition [13]: 37%
N#Cc1ccc(-c2[nH]c(-c3ccccc3)nc2-c2ccncc2)cc1,970 nM,86 nM,–,–
Fc1ccc(-c2[nH]c(C3CCCNC3)nc2-c2ccncc2)cc1 (stereo unspecified),–,110 nM,140 nM,–
COc1cccc(-c2[nH]c(-c3ccccc3)nc2-c2ccncc2)c1,550 nM,210 nM,–,–
COC(=O)c1ccc(-c2[nH]c(-c3ccccc3)nc2-c2ccncc2)cc1,–,–,–,IC50 (MAP kinase p38 [3]): > 10000 nM; IC50 [11]: 320 nM
COc1ccc(-c2nc(-c3ccccc3)[nH]c2-c2ccncc2)cc1,300 nM,950 nM,–,–
Fc1ccc(-c2[nH]c(C3CCCCC3)nc2-c2ccncc2)cc1,70 nM,135 nM,29 nM,–
Fc1ccc(-c2[nH]c(C3CCNCC3)nc2-c2ccncc2)cc1,9 nM,80 nM,210 nM,–
C[C@H](Nc1nccc(-c2[nH]c(C3CCNCC3)nc2-c2cccc(C(F)(F)F)c2)n1)c1ccccc1,–,–,1750 nM,Clpl (Rattus norvegicus [14]): 146 mL/min/kg; IC50 (MAP kinase p38 [3]): 0.75 nM; IC50 [11]: 3500 nM; Vdss (Rattus norvegicus [15]): 6.5 L/kg; T1/2 (Rattus norvegicus [16]): 1 min; bioavailability [10]: 0%; IC50 (MAP kinase p38 [6]): 6 nM
c1ccc(-c2nc(-c3ccncc3)c(-c3ccc(C4CCCCC4)cc3)[nH]2)cc1,> 10000 nM,570 nM,–,–
C[C@H](Nc1cc(-c2c(-c3cccc(C(F)(F)F)c3)nc(C3CCNCC3)n2C)ccn1)c1ccccc1,–,–,1170 nM,clearance [7]: 63 mL/min/kg; Cmax [17]: 390 nM; IC50 [18]: 2200 nM; IC50 [11]: 810 nM; IC50 [19]: > 10000 nM; IC50 [20]: > 1500 nM; Vd [8]: 12.3 L/kg; IC50 (Protein kinase C (PKC)): > 1500 nM; half-life [9]: 2.85 h; bioavailability [10]: 85%
C[C@H](Nc1nccc(-c2c(-c3cccc(C(F)(F)F)c3)nc(C3CCNCC3)n2C)n1)c1ccccc1,–,–,–,clearance [7]: 38.3 mL/min/kg; Cmax [17]: 780 nM; Vd [8]: 12.7 L/kg; bioavailability [10]: 64%; half-life [21]: 4.9 h

# Further lines, with some results ahead:
IC50 (MAP kinase p38 [1]),IC50 [2],IC50 [4],Structure (SMILES),also measured
28 nM,20 nM,–,Clc1ccc(-c2[nH]c(-c3ccccc3)nc2-c2ccncc2)cc1Cl,–
170 nM,1300 nM,195 nM,Fc1ccc(-c2nc[nH]c2-c2ccncc2)cc1,–
2100 nM,> 10000 nM,–,CC(C)c1ccc(-c2[nH]c(-c3ccccc3)nc2-c2ccncc2)cc1,–
–,–,910 nM,FC(F)(F)c1cccc(-c2nc(-c3ccccc3)[nH]c2-c2ccncc2)c1,IC50 (MAP kinase p38 [3]): 86 nM; IC50 [11]: 2600 nM
180 nM,380 nM,130 nM,c1ccc(-c2nc(-c3ccccc3)c(-c3ccncc3)[nH]2)cc1,–
130 nM,90 nM,–,Clc1cccc(-c2nc(-c3ccccc3)[nH]c2-c2ccncc2)c1,–
1000 nM,2500 nM,–,c1ccc(-c2ccc(-c3[nH]c(-c4ccccc4)nc3-c3ccncc3)cc2)cc1,–
495 nM,3000 nM,–,Fc1cccc(-c2[nH]c(-c3ccccc3)nc2-c2ccncc2)c1,–
200 nM,1400 nM,–,FC(F)(F)c1ccc(-c2[nH]c(-c3ccccc3)nc2-c2ccncc2)cc1,–
120 nM,2100 nM,175 nM,CNc1nccc(-c2[nH]c(-c3ccccc3)nc2-c2ccccc2)n1,–
57 nM,750 nM,180 nM,Nc1nccc(-c2[nH]c(-c3ccccc3)nc2-c2ccccc2)n1,–

# Reference: ChEMBL document CHEMBL1132637, “Design and synthesis of potent, selective, and orally bioavailable tetrasubstituted imidazole inhibitors of p38 mitogen-activated protein kinase” (J Med Chem, 1999)
